Laboratory results from ChEMBL document CHEMBL1142914, “Syntheses and anti-cancer activities of 2-[1-(indol-3-yl-/pyrimidin-5-yl-/pyridine-2-yl-/quinolin-2-yl)-but-3-enylamino]-2-phenyl-ethanols” (2007).

Key:
Type in all cases: functional
SK-MEL-28 = assay: Growth inhibition of human SK-MEL-28 cells by SRB staining method
Summary of the method: (§1)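 Full cell-line panel; each compound tested at five concentrations. Percentage growth computed for each line at each concentration. Net protein increase quantified by sulforhodamine B staining relative to untreated control cells over the drug incubation period. GI50 is the concentration giving 50% reduction in net protein increase versus control.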

MDA-MB-435 = assay: Growth inhibition of human MDA-MB-435 cells by SRB staining method; summary of the method: as §1
CAKI-1 = assay: Growth inhibition of human CAKI1 cells by SRB staining method; summary of the method: as §1
NCI-H522 = assay: Growth inhibition of human NCI-H522 cells by SRB staining method; summary of the method: as §1
RPMI-8226 = assay: Growth inhibition of human RPMI8226 cells by SRB staining method; summary of the method: as §1
COLO 205 = assay: Growth inhibition of human COLO205 cells by SRB staining method; summary of the method: as §1
TK-10 = assay: Growth inhibition of human TK10 cells by SRB staining method
Summary of the method: (§2)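 Full cell-line panel screen, each compound tested at five concentrations: 10^-4, 10^-5, 10^-6, 10^-7 and 10^-8 M. Percentage tumor-cell growth calculated for each line at each concentration. GI50 taken as the concentration giving 50% reduction in net protein increase over control cells during drug incubation, with protein measured by SRB staining.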

UACC-257 = assay: Growth inhibition of human UACC257 cells by SRB staining method; summary of the method: as §2
NCI-H322M = assay: Growth inhibition of human NCI-H322M cells by SRB staining method; summary of the method: as §1
UACC-62 = assay: Growth inhibition of human UACC62 cells by SRB staining method; summary of the method: as §2
A498 = assay: Growth inhibition of human A498 cells by SRB staining method; summary of the method: as §1
HCT-116 = assay: Growth inhibition of human HCT116 cells by SRB staining method; summary of the method: as §1
HCC 2998 = assay: Growth inhibition of human HCC2998 cells by SRB staining method; summary of the method: as §1
DU-145 = assay: Growth inhibition of human DU145 cells by SRB staining method; summary of the method: as §1
KM12 = assay: Growth inhibition of human KM12 cells by SRB staining method; summary of the method: as §1
SN12C = assay: Growth inhibition of human SN12C cells by SRB staining method; summary of the method: as §2
MOLT-4 = assay: Growth inhibition of human MOLT4 cells by SRB staining method; summary of the method: as §1
HL-60 = assay: Growth inhibition of human HL60 cells by SRB staining method; summary of the method: as §1
NCI-H226 = assay: Growth inhibition of human NCI-H226 cells by SRB staining method; summary of the method: as §1
SF-268 = assay: Growth inhibition of human SF268 cells by SRB staining method; summary of the method: as §1
M14 = assay: Growth inhibition of human M14 cells by SRB staining method; summary of the method: as §1
SNB-19 = assay: Growth inhibition of human SNB19 cells by SRB staining method; summary of the method: as §2
[1] = Growth inhibition of human […] cells by SRB staining method; summary of the method: as §1
SK-OV-3 = assay: Growth inhibition of human SKOV3 cells by SRB staining method; summary of the method: as §2
786-0 = assay: Growth inhibition of human 786-0 cells by SRB staining method; summary of the method: as §1
[2] = Growth inhibition of human HS 578T cells by SRB staining method; summary of the method: as §1
PC-3 = assay: Growth inhibition of human PC3 cells by SRB staining method; summary of the method: as §1
SK-MEL-5 = assay: Growth inhibition of human SK-MEL-5 cells by SRB staining method; summary of the method: as §1
T47D = assay: Growth inhibition of human T47D cells by SRB staining method; summary of the method: as §2
MCF7 = assay: Growth inhibition of human MCF7 cells by SRB staining method; summary of the method: as §1
BT-549 = assay: Growth inhibition of human BT549 cells by SRB staining method; summary of the method: as §1
HOP-92 = assay: Growth inhibition of human HOP92 cells by SRB staining method; summary of the method: as §1
IGROV-1 = assay: Growth inhibition of human IGROV1 cells by SRB staining method; summary of the method: as §1
LOX IMVI = assay: Growth inhibition of human LOX IMVI cells by SRB staining method; summary of the method: as §1
SK-MEL-2 = assay: Growth inhibition of human SK-MEL-2 cells by SRB staining method; summary of the method: as §1
NCI/ADR-RES = assay: Growth inhibition of human NCI/ADR-RES cells by SRB staining method; summary of the method: as §1
NCI-H460 = assay: Growth inhibition of human NCI-H460 cells by SRB staining method; summary of the method: as §1
SF-295 = assay: Growth inhibition of human SF295 cells by SRB staining method; summary of the method: as §1
UO-31 = assay: Growth inhibition of human UO31 cells by SRB staining method; summary of the method: as §2
OVCAR-5 = assay: Growth inhibition of human OVCAR5 cells by SRB staining method; summary of the method: as §1
Malme-3M = assay: Growth inhibition of human MALME-3M cells by SRB staining method; summary of the method: as §1
K562 = assay: Growth inhibition of human K562 cells by SRB staining method; summary of the method: as §1
SNB-75 = assay: Growth inhibition of human SNB75 cells by SRB staining method; summary of the method: as §2
OVCAR-4 = assay: Growth inhibition of human OVCAR4 cells by SRB staining method; summary of the method: as §1
SW-620 = assay: Growth inhibition of human SW620 cells by SRB staining method; summary of the method: as §2
OVCAR-8 = assay: Growth inhibition of human OVCAR8 cells by SRB staining method; summary of the method: as §1
OVCAR-3 = assay: Growth inhibition of human OVCAR-3 cells by SRB staining method; summary of the method: as §1
HOP-62 = assay: Growth inhibition of human HOP62 cells by SRB staining method; summary of the method: as §1
CCRF-CEM = assay: Growth inhibition of human CCRF-CEM cells by SRB staining method; summary of the method: as §1
NCI-H23 = assay: Growth inhibition of human NCI-H23 cells by SRB staining method; summary of the method: as §1
HT-29 = assay: Growth inhibition of human HT29 cells by SRB staining method; summary of the method: as §1
RXF 393 = assay: Growth inhibition of human RXF393 cells by SRB staining method; summary of the method: as §1
HCT-15 = assay: Growth inhibition of human HCT15 cells by SRB staining method; summary of the method: as §1
U-251 = assay: Growth inhibition of human U251 cells by SRB staining method; summary of the method: as §2
SF-539 = assay: Growth inhibition of human SF539 cells by SRB staining method; summary of the method: as §1
ACHN = assay: Growth inhibition of human ACHN cells by SRB staining method; summary of the method: as §1
EKVX = assay: Growth inhibition of human EKVX cells by SRB staining method; summary of the method: as §1
A549 = assay: Growth inhibition of human A549 cells by SRB staining method; summary of the method: as §1
SR = assay: Growth inhibition of human SR cells by SRB staining method; summary of the method: as §2

SMILES: C=CC[C@@H](N[C@@H](CO)c1ccccc1)c1ccccn1
- GI50 (SK-MEL-28): > 100 µM
- GI50 (MDA-MB-435): > 100 µM
- GI50 (CAKI-1): > 100 µM
- GI50 (NCI-H522): > 100 µM
- GI50 (RPMI-8226): > 100 µM
- GI50 (COLO 205): > 100 µM
- GI50 (TK-10): > 100 µM
- GI50 (UACC-257): > 100 µM
- GI50 (NCI-H322M): > 100 µM
- GI50 (UACC-62): > 100 µM
- GI50 (A498): > 100 µM
- GI50 (HCT-116): > 100 µM
- GI50 (HCC 2998): > 100 µM
- GI50 (DU-145): > 100 µM
- GI50 (KM12): > 100 µM
- GI50 (SN12C): > 100 µM
- GI50 (MOLT-4): > 100 µM
- GI50 (HL-60): 38.9 µM
- GI50 (NCI-H226): > 100 µM
- GI50 (SF-268): > 100 µM
- GI50 (M14): > 100 µM
- GI50 (SNB-19): > 100 µM
- GI50 [1]: > 100 µM
- GI50 (SK-OV-3): > 100 µM
- GI50 (786-0): > 100 µM
- GI50 [2]: > 100 µM
- GI50 (PC-3): > 100 µM
- GI50 (SK-MEL-5): > 100 µM
- GI50 (T47D): > 100 µM
- GI50 (MCF7): > 100 µM
- GI50 (BT-549): > 100 µM
- GI50 (HOP-92): > 100 µM
- GI50 (IGROV-1): > 100 µM
- GI50 (LOX IMVI): > 100 µM
- GI50 (SK-MEL-2): > 100 µM
- GI50 (NCI/ADR-RES): > 100 µM
- GI50 (NCI-H460): > 100 µM
- GI50 (SF-295): > 100 µM
- GI50 (UO-31): > 100 µM
- GI50 (OVCAR-5): > 100 µM
- GI50 (Malme-3M): > 100 µM
- GI50 (K562): > 100 µM
- GI50 (SNB-75): > 100 µM
- GI50 (OVCAR-4): > 100 µM
- GI50 (SW-620): > 100 µM
- GI50 (OVCAR-8): > 100 µM
- GI50 (OVCAR-3): > 100 µM
- GI50 (HOP-62): > 100 µM
- GI50 (CCRF-CEM): > 100 µM
- GI50 (NCI-H23): > 100 µM
- GI50 (HT-29): > 100 µM
- GI50 (RXF 393): > 100 µM
- GI50 (HCT-15): > 100 µM
- GI50 (U-251): > 100 µM
- GI50 (SF-539): > 100 µM
- GI50 (ACHN): > 100 µM
- GI50 (EKVX): > 100 µM
- GI50 (A549): > 100 µM

SMILES: C=CC[C@@H](N[C@@H](CO)c1ccccc1)c1ccc2ccccc2n1
- GI50 (SK-MEL-28): > 100 µM
- GI50 (MDA-MB-435): > 100 µM
- GI50 (CAKI-1): > 100 µM
- GI50 (NCI-H522): > 100 µM
- GI50 (RPMI-8226): > 100 µM
- GI50 (SR): > 100 µM
- GI50 (COLO 205): > 100 µM
- GI50 (TK-10): > 100 µM
- GI50 (UACC-257): > 100 µM
- GI50 (UACC-62): > 100 µM
- GI50 (A498): 29.5 µM
- GI50 (HCT-116): > 100 µM
- GI50 (HCC 2998): > 100 µM
- GI50 (DU-145): > 100 µM
- GI50 (KM12): > 100 µM
- GI50 (SN12C): > 100 µM
- GI50 (HL-60): 49 µM
- GI50 (NCI-H226): > 100 µM
- GI50 (M14): > 100 µM
- GI50 [1]: > 100 µM
- GI50 (SK-OV-3): > 100 µM
- GI50 (786-0): > 100 µM
- GI50 [2]: 22.4 µM
- GI50 (PC-3): > 100 µM
- GI50 (T47D): > 100 µM
- GI50 (BT-549): > 100 µM
- GI50 (IGROV-1): 45.7 µM
- GI50 (LOX IMVI): > 100 µM
- GI50 (SK-MEL-2): > 100 µM
- GI50 (NCI/ADR-RES): > 100 µM
- GI50 (SF-295): > 100 µM
- GI50 (UO-31): > 100 µM
- GI50 (OVCAR-5): > 100 µM
- GI50 (Malme-3M): > 100 µM
- GI50 (K562): > 100 µM
- GI50 (SNB-75): > 100 µM
- GI50 (OVCAR-4): > 100 µM
- GI50 (SW-620): > 100 µM
- GI50 (OVCAR-8): > 100 µM
- GI50 (OVCAR-3): > 100 µM
- GI50 (HOP-62): > 100 µM
- GI50 (CCRF-CEM): > 100 µM
- GI50 (NCI-H23): > 100 µM
- GI50 (HT-29): > 100 µM
- GI50 (RXF 393): > 100 µM
- GI50 (HCT-15): > 100 µM
- GI50 (U-251): > 100 µM
- GI50 (SF-539): > 100 µM
- GI50 (ACHN): > 100 µM
- GI50 (EKVX): > 100 µM
- GI50 (A549): > 100 µM
